# Hits are enriched below; roughly 3.9% of the tested compounds scored in any of these assays.
# Jurkat NFkB inh = lowers PMA/ionomycin-induced NF-kB signal in Jurkat cells. PMA/ionomycin-induced NF-kB luciferase reporter, luminescence. inhibition, % at 4 µM. hit rate 0.53% among 330,000. AID 435003; in the data active means inhibition above about 50%
# Gli-Sufu block = Gli-Sufu pathway antagonism; Sufu-KO-LIGHT fibroblasts, Gli luciferase reporter luminescence; inhibition, % at 5 µM; hit rate 0.74% among 340,000; AID 588413;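 active means inhibition above about 55%, limit read from the data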
# XBP1 UPR activ = adaptive UPR (XBP1) activation; CHO-XBP1 luciferase reporter, IRE1-XBP1 UPR activation, luminescence; percent of tunicamycin response, DMSO as zero; activation, % at 20 µM; hit rate 0.33% among 330,000;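 active means versus positive control, 20 µM dose yields 30% or more activation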
#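 Material: IRE1-XBP1 luciferase reporter CHO line / Quantity: one thousand reporter cells per well / Buffer or medium: F12 with 10% serum / Compound: 20 µM single concentration, DMSO 1% / Times: 6 h treatment, 37 °C / Detection: Steady-Glo luciferase glow luminescence, 10 min after reagent addition / Benchmarks: tunicamycin high, DMSO low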
# 697 NFkB inh = inhibitors of the PMA/ionomycin-induced NF-kB reporter in 697 B cells; 697 B-cell NF-kB luciferase reporter, 16 h; inhibition, % at 4 µM; hit rate 0.33% among 330,000; in the data active means inhibition above about 35%
# CHOP inhibitor = blocks CHOP induction under ER stress. CHO-K1 CHOP-promoter luciferase, tunicamycin-induced, 15-18 h. inhibition, % at 10 µM. hit rate 3.8% among 220,000. AID 2732;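 active means compounds that reduced the stress-induced luciferase reporter signal by more than about 70% of percent inhibition, limit read from the data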
# CHOP UPR activ = activators of apoptotic arm of unfolded protein response (CHOP). activation, % at 10 µM. hit rate 0.34% among 330,000. AID 449763. CHO-CHOP luciferase reporter, UPR activation, luminescence; percent of tunicamycin response over DMSO baseline;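 active means at 10 µM dose, activation of 40% or more, normalized to positive control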
#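 Test system: CHO CHOP reporter cells. Input: 500 CHO-CHOP cells per well. Medium: F12 with 10% FBS. Technique: luciferase luminescence. Measure: percent activation relative to tunicamycin control. Dosing: 10 µM compound, 0.5% DMSO. Timing: 16-18 h cell attachment, then 6 h compound exposure, 37 °C.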
# UPR XBP1 confirm = confirmation of adaptive unfolded protein response (XBP1) activators | activation, % at 20 µM | hit rate 63% among 1,000 | AID 485299 | shares compounds with XBP1 UPR activ | CHO-XBP1 IRE1-XBP1 luciferase reporter, luminescence;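 active means reporter signal at least 30% of the positive control's activation in two or more of four replicate wells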
# Numbers stand for hits; n = inactive; x = not tested or not shown.
SMILES,Jurkat NFkB inh,Gli-Sufu block,XBP1 UPR activ,697 NFkB inh,CHOP inhibitor,CHOP UPR activ,UPR XBP1 confirm
CC(CS(=O)(=O)c1ccc2c(c1)NC(=O)CS2)C(=O)NCc1ccccc1Cl (stereo not drawn),n,n,n,n,x,n,x
C#CCOCCOCCOCCNc1nc(N2CCN(C(=O)Cn3cc(CCCCN)nn3)CC2)nc(N2CCN(C(=O)Cn3cc(CCCN=C(N)N)nn3)CC2)n1,n,n,n,n,x,n,x
S=C(NCc1ccccn1)Nc1cccc(Cl)c1,n,n,n,n,n,n,x
Nc1ncnc2c1ncn2[C@@H]1O[C@H](COP(=O)(O)OP(=O)(O)OP(=O)(O)O)[C@@H](O)[C@H]1O,n,n,n,n,x,n,x
CC(=O)C1=C(O)CC(c2ccccc2)CC1=NCCc1c(C)[nH]c2ccc(C)cc12 (stereo not drawn),n,n,n,n,n,n,x
CCOC(=O)C1=CN(Cc2cccc(F)c2)S(=O)(=O)N(C)C1c1ccc2ccccc2c1 (stereo not drawn),x,n,n,n,x,n,x
CCOC(=O)c1nn(-c2ccc(C)cc2)c(=O)cc1OCC(=O)Nc1ccc(OC)cc1,n,n,n,n,x,n,x
COc1ccc2[nH]c3c(c2c1)CCN1C(=O)C(CC(=O)NCCCn2ccnc2)C[C@H](C(=O)N(C(C)C)C(C)C)[C@@]31C (stereo partly drawn),x,n,n,n,x,n,x
CCCCN1C(=O)/C(=C2/Sc3ccc(OC)cc3N2CC)SC1=S,n,n,94,n,x,n,49
CCN1CCN(c2nnc(-c3ccccc3)c3ccccc23)CC1,n,n,n,n,x,n,x
COC(=O)c1c(C)oc2ccc(N(C(=O)Oc3ccccc3)S(=O)(=O)c3ccc(Cl)c([N+](=O)[O-])c3)cc12,n,n,32,n,83,n,139
COC(c1ccccc1)(c1ccccc1)C(Oc1nccc(C)n1)C(=O)O (stereo not drawn),n,n,137,n,x,n,n
COc1ccc(Cl)cc1N=Cc1c(O)c2ccccc2oc1=O,n,n,42,n,x,n,n
Cc1ccc(-c2nnn(CC(=O)Nc3ccc(S(=O)(=O)N4CCC(C)CC4)cc3)n2)cc1,n,n,44,n,n,n,56
Nc1nc(Nc2cccc(C(F)(F)F)c2)nc(C(F)(F)F)n1,n,n,34,n,n,n,49
COC(=O)c1sc(NC(=O)c2cnccn2)c(C(=O)OC)c1C,n,n,41,n,x,n,n
CC(=O)Nc1sc(C)c(C)c1C(=O)OCC(=O)Nc1cccc(C)c1,n,n,37,n,x,n,n
COc1cc(OC)cc(C(=O)N2CCN(Cc3ccc4c(c3)OCO4)CC2)c1,n,n,n,n,x,n,x
CC(=O)c1cccc(NC(=O)C2C(c3ccccc3)C2(Cl)Cl)c1 (stereo not drawn),n,n,n,n,n,n,x
Cc1cc(C)cc(NC(=O)Cn2c(=O)oc3cc(S(=O)(=O)N4CCC(C)CC4)ccc32)c1,n,n,32,n,72,n,n
Cn1cc(/C=C(\C#N)C(=O)Nc2cccc([N+](=O)[O-])c2)c2ccccc21,n,n,79,n,n,n,73
COc1ccc(C(C#N)=C2C=CC(=NO)C(C)=C2Cl)cc1,x,n,x,x,x,x,x
CN(C(=O)c1cccc(NC(=O)Cc2ccc(NC(=O)C3CCN(C(=O)C4CCCC4)CC3)cc2)c1)C1CC1,x,n,x,x,x,x,x
ClC(Cl)(Cl)c1nc2ccccc2n2nncc12,n,n,31,n,x,n,n
CC(C)NC(=O)N(C)C[C@@H]1Oc2ccc(NC(=O)CCN3CCOCC3)cc2CC(=O)N([C@@H](C)CO)C[C@@H]1C,n,n,n,n,x,n,x
SMILES,Jurkat NFkB inh,Gli-Sufu block,XBP1 UPR activ,697 NFkB inh,CHOP inhibitor,CHOP UPR activ,UPR XBP1 confirm
COC(=O)c1c(NC(=O)c2ccn(C)n2)sc2c1CCC2,n,n,n,n,x,n,x
CC(NCC(O)COCCC12CC3CC(CC(C3)C1)C2)c1ccccc1 (stereo not drawn),n,n,51,n,n,n,51
Cc1ccc(C)c(S(=O)(=O)NCCC(=O)N2CCCC(C(N)=O)C2)c1 (stereo not drawn),n,n,n,n,x,n,x
CCOc1cc(/C=C(\C#N)C(=O)Nc2ccc(S(N)(=O)=O)cc2)ccc1OCCN1CCOCC1,n,n,n,n,x,n,x
COc1ccc2[nH]c3c(c2c1)CCN1C(=O)C(CC(=O)NC/C=C(\C)CCC=C(C)C)C[C@H](C(=O)N2CCOCC2)[C@@]31CCC1CCCC1 (stereo partly drawn),x,n,47,n,x,n,58
Cc1cccc(NC(=O)c2cc3c(=O)n4ccccc4nc3n(CC(C)C)c2=N)c1,n,n,99,n,n,n,n
CCC(=O)Nc1cccc(C(=O)/C=C/c2ccc(F)cc2)c1,n,n,35,n,n,n,53
N/C(=N\c1nc(CSc2ccccn2)cc(=O)[nH]1)Nc1ccc(Cl)cc1Cl,n,n,32,n,n,n,32
Cc1c(Cl)cccc1Nc1nc(NCCO)c2ccccc2n1,n,n,75,n,x,n,58
c1ccc(C2NCCn3cccc32)cc1 (stereo not drawn),n,n,49,n,n,n,n
CN1C2CCC1CC(NC(=O)c1cc(S(=O)(=O)N(C)C)c(Cl)cc1Cl)C2 (stereo not drawn),n,n,n,n,x,n,x
CC(=O)N[C@H](C(=O)O)C(C)(C)SN=O,x,x,x,x,n,x,x
COc1ccc(-c2nn(-c3ccccc3)cc2/C=C/C(=O)OCC(=O)Nc2cccc(C#N)c2)cc1,n,n,66,n,n,n,97
Cc1cc(-c2ccc(S(=O)(=O)N3CCN(c4ccccc4F)CC3)s2)on1,n,n,n,n,x,n,x
O=S(=O)(c1ccc(Cl)cc1)N1CCCC1c1nc2ccccc2s1 (stereo not drawn),n,n,n,n,n,n,x
Cc1ccc2[nH]c3c(=O)n(CC(=O)N4CC(C)CC(C)C4)ncc3c2c1 (stereo not drawn),n,n,32,n,x,n,n
CC(NC(=O)Cn1cc2c(n1)CCCCC2)c1ccccc1 (stereo not drawn),n,n,n,n,n,n,x
O=C(NC(=S)Nc1ccccc1Br)C1CCC1,n,n,n,n,x,n,x
O=[N+]([O-])c1cc(-c2ccc(/C=N/c3nc4ccccn4c3-c3ccco3)o2)ccc1Cl,n,n,101,n,91,n,98
Cc1c(CCOC(=O)CC23CC4CC(CC(C4)C2)C3)sc[n+]1CC(=O)c1ccc(Br)cc1,n,n,34,n,n,n,n
O=C(Oc1nsnc1N1CCOCC1)N1CCCCC1,n,n,n,n,x,n,x
